Some results are limits rather than exact numbers.

The target of assay [1] is T1, Glucagon receptor (Homo sapiens, UniProt P47871). Description: Inhibitory concentration against cAMP production in hGR-CHO cells. The class given is functional, cell-based. Put shortly: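 hGR-CHO cells grown to confluency, preincubated 10 min at 37 °C in assay buffer, then 10 min with 100 µM isobutylmethylxanthine. Test compound at 10 nM to 10 µM final, then glucagon at 10 pM final; 15 min incubation. Stopped with 65% ethanol; extracted cAMP measured by SPA assay. DMSO 0.1% control.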
T1 sequence (P47871 whole entry): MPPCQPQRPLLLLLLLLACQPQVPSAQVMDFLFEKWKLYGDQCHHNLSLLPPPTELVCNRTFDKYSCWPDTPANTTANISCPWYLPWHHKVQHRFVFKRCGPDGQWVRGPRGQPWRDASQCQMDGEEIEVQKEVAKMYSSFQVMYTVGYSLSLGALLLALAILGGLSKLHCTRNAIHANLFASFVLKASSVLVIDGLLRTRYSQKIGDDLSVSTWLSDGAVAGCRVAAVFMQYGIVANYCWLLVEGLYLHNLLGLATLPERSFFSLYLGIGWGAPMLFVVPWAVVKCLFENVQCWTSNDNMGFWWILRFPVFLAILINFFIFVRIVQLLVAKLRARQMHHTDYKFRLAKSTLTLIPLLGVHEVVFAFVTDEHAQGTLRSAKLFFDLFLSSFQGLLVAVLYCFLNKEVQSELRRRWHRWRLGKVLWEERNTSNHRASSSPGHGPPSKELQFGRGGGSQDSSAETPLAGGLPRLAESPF

Assay [2] has as its target T1, Glucagon receptor. The assay can be described thus: Inhibitory concentration against binding to the human glucagon receptor (hGR).

Turning to `CC(C)=Cc1c(C(C)C)nc(C(C)C)c(CO)c1-c1ccc(F)cc1`, the figures for the IC50 against Glucagon receptor [1] and at Glucagon receptor [2] were 2000 nM and 7000 nM, respectively.

For the compound `C=Cc1c(C(C)C)nc(C(C)C)c(CO)c1-c1ccc(F)cc1`, the half-maximal inhibitory concentration (IC50) – broadly, the midpoint of a concentration-inhibition curve – on Glucagon receptor [2] was determined as 6000 nM.

As for `COC(=O)c1c(C(C)C)nc(C(C)C)c(CO)c1-c1ccc(F)cc1`, at Glucagon receptor [2], the IC50 was determined as 9500 nM.

`CCCCCc1c(CC)nc(CC)c(CO)c1-c1ccccc1` returned an IC50 at Glucagon receptor [2] of 20000 nM.

`CCCCCc1c(C(C)C)nc(C(C)C)c(C(C)O)c1-c1ccc(F)cc1` (configuration not stated): the IC50 on Glucagon receptor [2] came out at 300 nM.

As for `CCCCCc1c(C)nc(C)c(CO)c1-c1ccccc1`, at Glucagon receptor [2], the IC50 was more than 20000 nM.

On Glucagon receptor [2], `CCCCc1c(C(C)C)nc(C(C)C)c(C(C)O)c1-c1ccc(F)cc1` (configuration not stated) had an IC50 of 250 nM.

`CCCCCCc1c(C(C)C)nc(C(C)C)c(CO)c1-c1ccc(F)cc1` yielded an IC50 on Glucagon receptor [2] of 350 nM.

`CCCCCc1c(C(C)C)nc(C(C)C)c(CO)c1-c1ccc(F)cc1` gave an IC50 on Glucagon receptor [2] of 700 nM.

For `CCCCCc1c(C(C)C)nc(C(C)C)c(CO)c1-c1ccccc1`, the IC50 on Glucagon receptor [2] came to 1400 nM.

Compound `CCc1c(C(C)C)nc(C(C)C)c(CO)c1-c1ccccc1` returned an IC50 at Glucagon receptor [2] of 1800 nM.

For `CC(C)c1nc(C(C)C)c(CO)c(-c2ccc(F)cc2)c1CO`, the IC50 at Glucagon receptor [2] is more than 20000 nM.

On Glucagon receptor [2], `CCc1c(C)nc(C)c(CO)c1-c1ccccc1` registered an IC50 of more than 20000 nM.

On to `CCc1nc(CC)c(CO)c(-c2ccccc2)c1CC`, for which, on Glucagon receptor [2], the IC50 is more than 20000 nM.

In the case of `COCc1c(C(C)C)nc(C(C)C)c(CO)c1-c1ccc(F)cc1`, the IC50 at Glucagon receptor [2] was 9000 nM.

`CCCCCc1c(C(C)C)nc(C(C)C)c([C@@H](C)O)c1-c1ccc(F)cc1` (single isomer, unassigned): the IC50 at Glucagon receptor [2] worked out at 150 nM.
